Converted amounts (≈) assume the structure as drawn.
Tests used:
[1] = test system: Streptococcus pneumoniae; assay: Antibacterial activity against Streptococcus pneumoniae M45B overexpressing patA, patB and inactivated patB with single mutation by standardized agar doubling dilution method in presence of 20 ug/ml reserpine efflux pump inhibitor; assay type: functional
How it was run: (§1)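 MICs were determined by BSAC agar doubling dilution in the presence of reserpine at 20 μg/ml. Strains were grown in BHI broth for 24 h at 37°C in 5% CO2, with R6 as control. Synergy was defined as an MIC drop of ≥2 dilutions with the inhibitor.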

[2] = test system: Streptococcus pneumoniae; assay: Antibacterial activity against fluoroquinolone-resistant Streptococcus pneumoniae by standardized agar doubling dilution method in presence of 50 uM sodium orthovanadate efflux pump inhibitor; assay type: functional
How it was run: (§2)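 MIC by agar doubling dilution following BSAC guidelines. Strains grown in brain heart infusion broth 24 h at 37°C in 5% CO2. Where an efflux pump inhibitor applies, MIC redetermined with reserpine at 20 μg/ml or sodium orthovanadate at 50 μM. Synergy taken as a fall in MIC of ≥2 dilutions with inhibitor present. Dye resistance defined relative to R6 (both dyes ≥2 dilutions higher).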

[3] = test system: Streptococcus pneumoniae; assay: Antibacterial activity against Streptococcus pneumoniae M316 overexpressing patA, patB and inactivated patA with single mutation by standardized agar doubling dilution method in presence of 50 uM sodium orthovanadate efflux pump inhibitor; assay type: functional
How it was run: (§3)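 MICs were determined by BSAC agar doubling dilution in the presence of sodium orthovanadate at 50 μM. Cultures were grown in BHI broth for 24 h at 37°C in 5% CO2, with R6 as control. Synergy was defined as an MIC reduction of ≥2 dilutions with the inhibitor present.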

[4] = test system: Streptococcus pneumoniae; assay: Antibacterial activity against Streptococcus pneumoniae M87A overexpressing patA, patB and inactivated patA with single mutation by standardized agar doubling dilution method in presence of 50 uM sodium orthovanadate efflux pump inhibitor; assay type: functional; how it was run: as §3
[5] = test system: Streptococcus pneumoniae; assay: Antibacterial activity against wild-type Streptococcus pneumoniae R6 by standardized agar doubling dilution method in presence of 50 uM sodium orthovanadate efflux pump inhibitor
[6] = test system: Streptococcus pneumoniae; assay: Antibacterial activity against Streptococcus pneumoniae M317 overexpressing patA, patB and inactivated patB with single mutation by standardized agar doubling dilution method in presence of 20 ug/ml reserpine efflux pump inhibitor; assay type: functional; how it was run: as §1
[7] = test system: Streptococcus pneumoniae; assay: Antibacterial activity against Streptococcus pneumoniae M300 overexpressing patA, patB and inactivated patA with single mutation by standardized agar doubling dilution method; assay type: functional
How it was run: (§4)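 MICs determined by BSAC standardized agar doubling dilution. Strains were grown in brain heart infusion broth for 24 h at 37°C in 5% CO2. Inhibitor arms had reserpine at 20 μg/ml or sodium orthovanadate at 50 μM in the agar. Mutants were made by transforming magellan2 insertion amplimers into clinical isolates and selecting on spectinomycin 100 mg/liter, with a no-DNA spontaneous-mutation control.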

[8] = test system: Streptococcus pneumoniae; assay: Antibacterial activity against fluoroquinolone-resistant Streptococcus pneumoniae M100 FQ-R overexpressing patA, patB by standardized agar doubling dilution method in presence of 50 uM sodium orthovanadate efflux pump inhibitor; assay type: functional
How it was run: (§5)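 MIC by agar doubling dilution per BSAC guidelines; strains pregrown in brain heart infusion broth 24 h, 37°C, 5% CO2. MICs measured alone and with efflux pump inhibitors reserpine (20 μg/ml) or sodium orthovanadate (50 μM); synergy defined as ≥2-dilution MIC reduction in presence of inhibitor.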

[9] = test system: Streptococcus pneumoniae; assay: Antibacterial activity against fluoroquinolone, dye-resistant Streptococcus pneumoniae M86 overexpressing patA, patB by standardized agar doubling dilution method; assay type: functional; how it was run: as §2
[10] = test system: Streptococcus pneumoniae; assay: Antibacterial activity against Streptococcus pneumoniae M316 overexpressing patA, patB and inactivated patA with single mutation by standardized agar doubling dilution method; assay type: functional
How it was run: (§6)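 MICs were determined by agar doubling dilution following BSAC guidelines, with no efflux inhibitor. Strains were grown in brain heart infusion broth for 24 h at 37°C in 5% CO2. Species identity was confirmed by Gram stain, optochin sensitivity and capsule test. Control strain R6 was tested alongside.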

[11] = test system: Streptococcus pneumoniae; assay: Antibacterial activity against Streptococcus pneumoniae M87A overexpressing patA, patB and inactivated patA with single mutation by standardized agar doubling dilution method in presence of 20 ug/ml reserpine efflux pump inhibitor; assay type: functional; how it was run: as §1
[12] = test system: Streptococcus pneumoniae; assay: Antibacterial activity against fluoroquinolone, dye-susceptible Streptococcus pneumoniae M295 S overexpressing patA, patB by standardized agar doubling dilution method in presence of 50 uM sodium orthovanadate efflux pump inhibitor; assay type: functional; how it was run: as §5
[13] = test system: Streptococcus pneumoniae; assay: Antibacterial activity against fluoroquinolone, dye-resistant Streptococcus pneumoniae M74 overexpressing patA, patB by standardized agar doubling dilution method in presence of 50 uM sodium orthovanadate efflux pump inhibitor; assay type: functional; how it was run: as §2
[14] = test system: Streptococcus pneumoniae; assay: Antibacterial activity against dye-resistant Streptococcus pneumoniae by standardized agar doubling dilution method; assay type: functional; how it was run: as §2
[15] = test system: Streptococcus pneumoniae; assay: Antibacterial activity against Streptococcus pneumoniae M311B overexpressing patA, patB and inactivated patB with single mutation by standardized agar doubling dilution method in presence of 50 uM sodium orthovanadate efflux pump inhibitor; assay type: functional; how it was run: as §4
[16] = test system: Streptococcus pneumoniae; assay: Antibacterial activity against fluoroquinolone-resistant Streptococcus pneumoniae M97 FQ-R overexpressing patA, patB by standardized agar doubling dilution method in presence of 50 uM sodium orthovanadate efflux pump inhibitor; assay type: functional; how it was run: as §5
[17] = test system: Streptococcus pneumoniae; assay: Antibacterial activity against fluoroquinolone, dye-resistant Streptococcus pneumoniae M297 overexpressing patA, patB by standardized agar doubling dilution method; assay type: functional; how it was run: as §2
[18] = test system: Streptococcus pneumoniae; assay: Antibacterial activity against Streptococcus pneumoniae M311B overexpressing patA, patB and inactivated patB with single mutation by standardized agar doubling dilution method in presence of 20 ug/ml reserpine efflux pump inhibitor; assay type: functional; how it was run: as §4
[19] = test system: Streptococcus pneumoniae; assay: Antibacterial activity against Streptococcus pneumoniae M311 overexpressing patA, patB and inactivated patA with single mutation by standardized agar doubling dilution method in presence of 50 uM sodium orthovanadate efflux pump inhibitor; assay type: functional; how it was run: as §4
[20] = test system: Streptococcus pneumoniae; assay: Antibacterial activity against Streptococcus pneumoniae M46B overexpressing patA, patB and inactivated patB with single mutation by standardized agar doubling dilution method; assay type: functional; how it was run: as §6
[21] = test system: Streptococcus pneumoniae; assay: Antibacterial activity against Streptococcus pneumoniae M55B overexpressing patA, patB and inactivated patB with single mutation by standardized agar doubling dilution method in presence of 20 ug/ml reserpine efflux pump inhibitor; assay type: functional; how it was run: as §1
[22] = test system: Streptococcus pneumoniae; assay: Antibacterial activity against Streptococcus pneumoniae M87B overexpressing patA, patB and inactivated patB with single mutation by standardized agar doubling dilution method in presence of 20 ug/ml reserpine efflux pump inhibitor; assay type: functional; how it was run: as §1
[23] = test system: Streptococcus pneumoniae; assay: Antibacterial activity against Streptococcus pneumoniae M87B overexpressing patA, patB and inactivated patB with single mutation by standardized agar doubling dilution method in presence of 50 uM sodium orthovanadate efflux pump inhibitor; assay type: functional; how it was run: as §3
[24] = test system: Streptococcus pneumoniae; assay: Antibacterial activity against Streptococcus pneumoniae M305 overexpressing patA, patB and inactivated patB with single mutation by standardized agar doubling dilution method in presence of 50 uM sodium orthovanadate efflux pump inhibitor; assay type: functional; how it was run: as §4
[25] = test system: Streptococcus pneumoniae; assay: Antibacterial activity against fluoroquinolone-resistant Streptococcus pneumoniae M79 FQ-R overexpressing patA, patB by standardized agar doubling dilution method in presence of 20 ug/ml reserpine efflux pump inhibitor; assay type: functional
How it was run: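 Clinical S. pneumoniae isolates grown in BHI broth 24 h at 37°C in 5% CO2. MICs by agar doubling dilution per BSAC guidelines, alone or with efflux inhibitor reserpine (20 μg/ml) or sodium orthovanadate (50 μM). Synergy defined as ≥2-dilution MIC reduction in presence of inhibitor.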

[26] = test system: Streptococcus pneumoniae; assay: Antibacterial activity against Streptococcus pneumoniae M298 overexpressing patA, patB and inactivated patA with single mutation by standardized agar doubling dilution method in presence of 50 uM sodium orthovanadate efflux pump inhibitor; assay type: functional; how it was run: as §4

Row | SMILES | MIC [1] | MIC90 [2] | MIC [3] | MIC [4] | MIC [5] | MIC [6] | MIC [7] | MIC [8] | MIC [9] | MIC [10] | MIC [11] | MIC [12] | MIC [13] | MIC [14] | MIC90 [14] | MIC [15] | MIC [16] | MIC [17] | MIC [18] | MIC [19] | also measured
1 | O=C(O)c1cn(C2CC2)c2cc(N3CCNCC3)c(F)cc2c1=O [CIPROFLOXACIN] | 1 µg/mL | 2 µg/mL | 8 µg/mL | 8 µg/mL | 0.25 µg/mL | 8 µg/mL | 2 µg/mL (≈ 6.04 µM) | 1 µg/mL | 2 µg/mL (≈ 6.04 µM) | 8 µg/mL (≈ 24.1 µM) | 8 µg/mL | 0.25 µg/mL | 64 µg/mL | 0.25 µg/mL (≈ 0.754 µM) | 0.25 µg/mL (≈ 0.754 µM) | 4 µg/mL | 8 µg/mL | 8 µg/mL (≈ 24.1 µM) | 4 µg/mL | 4 µg/mL | MIC [20]: 0.12 µg/mL (≈ 0.362 µM); MIC [21]: 2 µg/mL; MIC [22]: 8 µg/mL; MIC [23]: 8 µg/mL; MIC [24]: 8 µg/mL; MIC [25]: 32 µg/mL; MIC [26]: 8 µg/mL
2 | CC[n+]1c(-c2ccccc2)c2cc(N)ccc2c2ccc(N)cc21.[Br-] [HOMIDIUM BROMIDE] | 0.5 µg/mL | 0.5 µg/mL | 0.5 µg/mL | 0.5 µg/mL | 0.12 µg/mL | 0.5 µg/mL | 0.5 µg/mL | 1 µg/mL | 4 µg/mL | 0.25 µg/mL | 0.5 µg/mL | 0.5 µg/mL | 1 µg/mL | 16 µg/mL | 16 µg/mL | 8 µg/mL | 1 µg/mL | 8 µg/mL | 0.5 µg/mL | 8 µg/mL | MIC [20]: 0.5 µg/mL; MIC [21]: 0.5 µg/mL; MIC [22]: 0.5 µg/mL; MIC [23]: 0.5 µg/mL; MIC [24]: 0.25 µg/mL; MIC [25]: 0.5 µg/mL; MIC [26]: 0.5 µg/mL

From ChEMBL document CHEMBL1687824, “Overexpression of patA and patB, which encode ABC transporters, is associated with fluoroquinolone resistance in clinical isolates of Streptococcus pneumoniae” (2011)
